Source: PubChem BioAssay (several laboratories)
HSF1 inh: HSF1 inhibition; NIH3T3-HGL HSE-luciferase, MG132-induced, luminescence 8 h; active compounds read low; 300,000 tested, 0.77% active; activity change, negative = inhibition, % at 7.5 µM (by protocol);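 active = more than half of replicate wells show activity change below -50%, luminescence cut by over half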;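 note: luciferase reports HSF-1 transcriptional activity via heat shock element; 0% = median of DMSO wells and -100% = zero luminescence signal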
AI-2 QS mod: Vibrio harveyi AI-2 quorum sensing modulation | 300,000 tested, 0.4% active | activity change, % at 7.5 µM | Vibrio harveyi JMH597 AI-2 luminescence/OD600 ratio, 9 h; active compounds read low; strain lacks LuxN and CqsS sensors; 0 = neutral-control median; in the data active = activity change below about -75%, passing the limit was not always enough;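 note: luminescence divided by OD600 gain over 9 h not by final OD600 alone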
HSF-1 act: increases HSF-1 driven luciferase reporter signal. NIH3T3-HGL HSF-1 luciferase reporter, MG132, 8 h; 100% = twice DMSO control signal. activation, % at 9 µM. 300,000 tested, 1.7% active. AID 504408;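 active = mean replicate activation of at least 50% with a set share of replicates each reaching 50%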;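 note: 0% = median of the neutral control wells and 100% = twice that signal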
HCV core dimer: HCV core protein dimerization inhibition; 300,000 tested, 0.33% active; inhibition, % at 5 µM; TR-FRET GST/Flag-core106 dimerization, 1536-well;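 active = inhibition above the mean of all tested compounds plus 3 SD, set per screening campaign, cut at about 45% in these data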
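System – GST-tagged and Flag-tagged HCV core protein residues 1-106 · Repeats – one well for each compound · Technique – TR-FRET 671 and 617 nm emission · Doses – one concentration, 5 µM, in 0.5% DMSO · Times – 4 h, 22.5 °C incubation · Also added – Eu donor and XL665 acceptor anti-tag antibodies · Measure – percent inhibition of core106 dimerization signal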
ALR inh: blocks human ALR sulfhydryl oxidase activity; AID 485317; P55789; inhibition, % (test concentration not listed); 290,000 tested, 3.8% active; purified ALR, DTT oxidation, H2O2 HRP-luminol luminescence;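 active = mean replicate inhibition above about 79%, with every replicate also reaching it, limit read from the data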
Target sequence (P55789 whole entry, looked up): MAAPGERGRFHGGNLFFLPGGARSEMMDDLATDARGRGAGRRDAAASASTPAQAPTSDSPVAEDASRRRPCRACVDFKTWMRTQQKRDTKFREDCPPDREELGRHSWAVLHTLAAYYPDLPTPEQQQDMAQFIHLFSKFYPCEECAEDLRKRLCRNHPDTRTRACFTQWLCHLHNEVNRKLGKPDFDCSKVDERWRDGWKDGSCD
PHOSPHO1 inh: inhibitors of human PHOSPHO1 phosphatase | Q8TCT1 | recombinant PHOSPHO1, absorbance phosphatase assay | inhibition, % at 13.3 µM | 290,000 tested, 1.1% active; in the data active = inhibition above about 60%
* = called active by the depositor; . = not tested or not shown. This is a sample that favours compounds with a hit; in the whole collection about 6.8% have one here.

SMILES	HSF1 inh	AI-2 QS mod	HSF-1 act	HCV core dimer	ALR inh	PHOSPHO1 inh
c1ccc(-c2csc(-c3ccncc3)n2)cc1	14	27	40	1	-1	3
CCOc1ccccc1-n1nnnc1SCC(=O)Nc1cc(C)on1	4	14	5	4	-7	62*
O=C(N/C(=C/c1ccco1)C(=O)N1CCCCCC1)c1cccs1	-5	9	8	-5	97*	-1
COc1ccc(N2CCN(C(=O)c3ccc(C(C)(C)C)cc3)CC2)cc1	-11	-9	0	13	-7	5
CC1(C)CC(=O)C2=C(C1)Oc1nc3ccccc3cc1C2C(C#N)C#N (stereo not drawn)	-10	-4	-24	10	80*	13
Cc1ccc(-c2nn(C)c(=O)c3ccccc23)cc1S(=O)(=O)NCCN(C)C	-61*	6	-67	-5	-3	29
CN=C1SC(CC(=O)Nc2ccccc2F)C(=O)N1C (stereo not drawn)	0	40	5	-4	-26	3
CCn1c2ccccc2c2cc(/C=N/NC(=O)c3cccc(C)c3)ccc21	2	28	8	48*	-13	5
O=C(c1cccc(C(F)(F)F)c1)C1CCCN(C(=O)CCCn2cncn2)C1 (stereo not drawn)	1	18	-20	2	7	27
CC(=O)Cn1c(=O)oc2ccccc21	-10	5	8	-4	.	42
NNc1nc2cc3c(cc2s1)OCCO3	-25	5	-28	5	99*	18
O=C(CSc1nnc2ccccn12)NNC(=O)c1ccc(Cl)cc1	0	19	-3	0	2	-18
C=CCn1c(SCc2cc([N+](=O)[O-])cc3c2OCOC3)nc2cc(C(=O)O)ccc2c1=O	29	-4	63*	10	20	20
CCn1c2ccccc2c2cc(/C=N/NC(=O)c3ccccc3C)ccc21	-9	-9	7	19	5	13
COc1ccc(Nc2ncnc3c2oc2ccccc23)cc1	25	16	56*	-1	-2	25
CC(C)n1cc(C(=O)c2ccccc2O)cc(C#N)c1=O	-8	21	5	-5	-21	-33
COc1cc(-c2oc3cc(O)cc(O)c3c(=O)c2O[C@@H]2O[C@H](COC3O[C@@H](C)[C@H](O)[C@@H](O)[C@H]3O)[C@@H](O)[C@H](O)[C@H]2O)ccc1O (stereo partly drawn)	.	.	.	.	94*	.
CCOC(=O)N1CCN(C(=O)c2ccc3c(=O)n(-c4ccc(OC)cc4OC)c(=S)[nH]c3c2)CC1	1	16	-15	0	-8	-1
COC(=O)C1=CN(Cc2ccc(OC)c(OC)c2)C=C(C(=O)OC)C1c1ccccc1F	-55*	11	-61	.	-3	39
O=C(NC1CCSc2ccccc21)c1ccc(C(F)(F)F)cc1 (stereo not drawn)	-11	5	-11	8	5	16
O=C(NN=C1CCCC1)c1cccs1	26	7	36	-4	-5	-10
COc1cccc(C(=O)Nc2nnc(S(=O)(=O)N(C)Cc3ccc(F)cc3)s2)c1	-5	14	-1	23	84*	7
O=C(NC1CCN(C(=O)c2ccccc2Br)CC1)c1ccccc1	-7	20	-5	4	-6	.
O=S(=O)(c1ccccc1)N1CCN(c2ncccn2)CC1	-4	25	0	4	6	-11
C/C(=N\NC(=O)c1c(Br)cnn1C)c1ccc(NC(=O)c2ccc(F)cc2)cc1	-6	-1	6	-5	-18	10
SMILES	HSF1 inh	AI-2 QS mod	HSF-1 act	HCV core dimer	ALR inh	PHOSPHO1 inh
Cc1ccc(-c2cnc3cc(C)nn3c2)cc1	17	-3	57*	-3	-7	0
COc1cccc(-c2nnc3sc(-c4ccco4)nn23)c1	2	2	19	0	-9	74*
CCOC(=O)C1(C)/C(=N/Nc2ccccc2Cl)C(=O)C(=O)N1c1ccccc1 (stereo not drawn)	-8	19	-2	18	72	92*
Cc1ccc(S(=O)(=O)N2CCC(C(=O)N3CCCC3C(=O)N[C@@H](CC(C)C)C(=O)NCC(N)=O)CC2)cc1 (stereo partly drawn)	1	19	6	0	-4	-28
COC(=O)c1sc(NC(=O)COc2ccccc2C)nc1C	11	-6	57*	3	2	20
COc1cc(SC)ccc1C(=O)Nc1cccc(S(=O)(=O)NC2=NCCC2)c1	.	.	.	.	-1	.
